Assay results: ChEMBL document CHEMBL1123577, “Synthesis and structure-activity relationships of a series of aminopyridazine derivatives of gamma-aminobutyric acid acting as selective GABA-A antagonists” (J Med Chem, 1987)
pIC50, pKi: −log10 of the molar value.

Experiments:
[1] = target: GABA-A receptor; anion channel; assay: Binding affinity, determined by its ability to displace the [3H]GABA from Gamma-aminobutyric acid A (GABA-A) receptor site of rat brain membranes; parameters: species or system Membrane
[2] = target: GABA-A receptor; anion channel; assay: Inhibition of [3H]GABA binding to Gamma-aminobutyric acid A (GABA-A) receptor of rat brain membranes; format: cell membranes, Membrane
Outline: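 Triton-treated whole-brain membranes from male Wistar rats (180–220 g), labelled with [3H]GABA at 2.9 nM. Compounds were first screened at 100 μM. Those inhibiting binding by more than 50% were run as dose-inhibition curves of four to eight concentrations in triplicate incubations, and IC50 was derived by log-probit analysis.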

[3] = Inhibitory activity against sodium-dependent synaptosome uptake was determined; format: functional, tissue-based, Brain
[4] = target: 4-aminobutyrate aminotransferase, mitochondrial (Homo sapiens, UniProt P80404); assay: Compound was tested for inhibition of Gamma-amino-N-butyrate transaminase
4-aminobutyrate aminotransferase, mitochondrial, sequence (P80404 whole entry): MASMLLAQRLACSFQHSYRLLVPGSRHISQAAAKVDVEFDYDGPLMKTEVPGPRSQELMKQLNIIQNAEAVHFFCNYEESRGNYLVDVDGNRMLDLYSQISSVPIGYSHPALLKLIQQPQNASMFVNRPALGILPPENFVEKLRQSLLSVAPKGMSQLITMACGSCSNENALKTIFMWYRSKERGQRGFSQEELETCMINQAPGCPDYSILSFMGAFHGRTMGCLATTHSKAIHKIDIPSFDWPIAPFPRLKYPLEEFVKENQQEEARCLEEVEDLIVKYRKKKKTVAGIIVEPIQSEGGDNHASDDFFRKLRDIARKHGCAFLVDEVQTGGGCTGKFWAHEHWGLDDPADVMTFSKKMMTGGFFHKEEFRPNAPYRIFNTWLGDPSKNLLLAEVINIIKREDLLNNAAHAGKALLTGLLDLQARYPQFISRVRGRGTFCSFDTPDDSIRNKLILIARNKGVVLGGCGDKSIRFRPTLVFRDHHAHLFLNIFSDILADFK

Structure (SMILES)	pKi [1]	other results
Nc1ccc(C2CCCCC2)n[n+]1CCCC(=O)O	5.43	
Cc1ccn[n+](CCCC(=O)O)c1N	4.50	
N#CCCC[n+]1nc(-c2ccccc2)ccc1N	4.04	
Cc1cc(-c2ccccc2)n[n+](C(C)CCC(=O)O)c1N (configuration not stated)	5.05	
Cc1ccc(-c2cc(C)c(N)[n+](CCCC(=O)O)n2)cc1	6.26	
Cc1cc(N)[n+](CCCC(=O)O)nc1-c1ccccc1	4.98	
NC1C=CC(c2ccccc2)=NN1CCCC(=O)O (configuration not stated)	5.91	
Nc1ccc(-c2ccccc2Cl)n[n+]1CCCC(=O)O	5.86	
CC(C)Cc1ccc(N)[n+](CCCC(=O)O)n1	4.65	
CCOC(=O)CCC[n+]1nc(-c2ccccc2)cc(C)c1N	< 4.00	
Cc1cc(-c2ccc(O)cc2)n[n+](CCCC(=O)O)c1N	6.37	
Cc1cc(-c2ccccc2)n[n+](CCCCC(=O)O)c1N	5.00	
CCCN(CCC)CCCC(=O)O	< 4.00	
O=C(O)CCCC1CCNC1 (configuration not stated)	< 4.00	
Cc1cc(-c2ccc([N+](=O)[O-])cc2)n[n+](CCCC(=O)O)c1N	4.64	
N=C(N)SCCC(=O)O		pIC50 [2]: 4.54
Oc1onc2c1CCNCC2	4.30	
[N-]=[N+]=Nc1ccc(/C(N)=N/CCCC(=O)O)cc1		pKi [3]: 5.10
NC(=O)NCCCC(=O)O	4.00	

Structure (SMILES)	pKi [1]	other results
O=C(O)CNC(=S)Nc1ccccc1		pKi [4]: 4.04
Cc1cc(-c2cccc3ccccc23)n[n+](CCCC(=O)O)c1N	5.58	
Nc1ccc(-c2ccc(F)cc2)n[n+]1CCCC(=O)O	5.90	
Nc1ccc(-c2ccc(Cl)cc2)n[n+]1CCCC(=O)O	6.55	
Cc1cc(-c2cccc(Cl)c2)n[n+](CCCC(=O)O)c1N	6.35	
Cc1cc(-c2ccccc2Cl)n[n+](CCCC(=O)O)c1N	5.67	
Nc1ccc(Cl)n[n+]1CCCC(=O)O	4.04	
Nc1nc(CCC(=O)O)cs1		pIC50 [2]: 4.17
CC(C)(C)C(=O)ONCCCC(=O)O	4.00	
C[N+]1(C)CCc2cc3c(cc2[C@H]1[C@@H]1OC(=O)c2c1ccc1c2OCO1)OCO3	4.42	
Nc1ccc(-c2ccc([N+](=O)[O-])cc2)n[n+]1CCCC(=O)O	5.86	
CC12CC(=O)C3C(CCC4CC(O)CCC43C)C1CC(=N)N2 (configuration not stated)	7.33	
Nc1cc(-c2ccccc2)cn[n+]1CCCC(=O)O	4.00	
N/C(S)=N\CC(=O)O		pIC50 [2]: 4.74
O=C(O)CCc1c[nH]cn1		pIC50 [2]: 3.54
Cc1cc(-c2ccccc2)n[n+](CCCC(=O)O)c1N [FAMIRAPRINIUM CHLORIDE]	5.64	
N=C(N)NCC(=O)O [GUANIDINO ACETATE]		pIC50 [2]: 5.68
O=C(O)Cc1c[nH]cn1 [IMIDAZOLE ACETIC ACID]		pIC50 [2]: 6.05
N=C(N)NCCC(=O)O [OMPENACLID]		pIC50 [2]: 5.74

Now from value to compound, other results behind:

pKi [1]	Structure (SMILES)	other results
6.24	Nc1ccc(-c2cccs2)n[n+]1CCCC(=O)O	
4.97	Cc1n[n+](CCCC(=O)O)c(N)cc1-c1ccccc1	
5.15	Cc1cc(-c2ccccc2)n[n+](CCC(C)C(=O)O)c1N (configuration not stated)	
4.04	N#CCCC[n+]1nc(-c2ccccc2)cc(-c2ccccc2)c1N	
6.51	COc1ccc(-c2cc(C)c(N)[n+](CCCC(=O)O)n2)cc1	
5.15	Cc1cc(-c2ccccc2)n[n+](CCC(=O)O)c1N	
4.70	Cc1cc(-c2ccccc2)n[n+](CCCC#N)c1N	
4.90	Cc1cc(-c2ccccc2)n[n+](CCCCCC(=O)O)c1N	
5.63	Nc1ccc(-c2ccsc2)n[n+]1CCCC(=O)O	
4.00	NC1C(c2ccccc2)=CC(c2ccccc2)=NN1CCCC(=O)O (configuration not stated)	
4.04	Cc1cc(-c2ccccc2)n[n+](CCCC(N)=O)c1N	
6.25	Nc1ccc(-c2ccc(Cl)cc2Cl)n[n+]1CCCC(=O)O	
< 4.00	Cc1cc(-c2ccccc2)nn(CCCC(=O)O)c1=O	
4.21	Cc1cc(-c2ccccc2)n[n+](CC(=O)O)c1N	
